FN deposit inh – fibronectin deposition inhibition; AH1F fibroblasts, Alexa488-fibronectin deposition fluorescence, overnight; inhibition, % at 12.6 µM; 350,000 compounds, 0.086% hits;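 active = mean inhibition across replicates of 30% or more, regardless of how many single replicates reach that level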
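material = AH1F fibroblast monolayer depositing Alexa488-labelled fibronectin into matrix | amount = 10000 AH1F cells/well | buffer or medium = DMEM plus 2% serum, read in PBS | incubation = 1 h cell adhesion before compound, then overnight fibronectin incubation | detection = fluorescence at 485 nm excitation, 525 nm emission | evaluation = percent inhibition as loss of matrix-bound fibronectin fluorescence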
Env fusion inh – HIV envelope-mediated fusion inhibition | HeLa-JRFL Env/CEM21 cell fusion, luciferase | inhibition, % at 12.3 µM | 360,000 compounds, 1.1% hits | AID 651610;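 active = mean replicate inhibition score of at least 50 and every replicate individually at or above 50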
rRNA inh HTS – selective bacterial rRNA inhibition in E. coli; E. coli WT GFP vs humanized-ribosome RFP mutants, fluorescence, 24 h; hits give low values; DMSO median 0, no signal -100; GFP signal change (wild-type ribosome), % (concentration not given with the values); 350,000 compounds, 1.6% hits;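 active = significant combined selectivity score with lowered wild-type GFP, culture density cut under 30%, mutant RFP and density less affected; inactive = any of these conditions unmet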
DENV2 CPE – inhibitors of DENV2 cytopathic effect; DENV2-infected cells, cytopathic effect rescue, plate reader; CPE inhibition, % at 9.99 µM; 350,000 compounds, 1.7% hits; AID 651640; in the data active = CPE inhibition above about 20%, passing the limit was not always enough; tested in BHK-21 cells
PglD inh – blocks C. jejuni PglD acetyltransferase activity; purified PglD enzyme, DTNB colorimetric CoA detection; inhibition, % at 12.5 µM; 360,000 compounds, 0.098% hits; in the data active = inhibition above about 16%, passing the limit was not always enough
PGC1a acetyl inh – modulators of PGC1a acetylation. inhibition, % at 15.6 µM. U2OS PGC1a acetylation, AlphaScreen anti-acetyl-lysine; with virally co-expressed GCN5 acetyltransferase. 350,000 compounds, 0.17% hits;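 active = every replicate shows inhibition of at least 40%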
Of the large screens only hits and unclear results are named; the others gave an inactive call; ! = not confirmed by another sample; [ ] = dose if it differs, or a comment. Compounds with a hit are over-represented: about 3.5% of the library has one in this group of screens.

c1nc(NCc2ccc3c(c2)OCO3)c2cc(-c3ccc4c(c3)OCCO4)ccc2n1	none (no result: PGC1a acetyl inh)
CCOC(=O)[C@@H]1[C@H]2COc3cc(OC)ccc3[C@H]2N2C(=O)N(c3cccc(F)c3)C(=O)[C@@]12C	Env fusion inh 95
COc1ccc(CCC(C)NCC(C)c2ccccc2)cc1 (stereo not drawn)	none (no result: PGC1a acetyl inh)
COc1cc(/C=c2\s/c(=C\C(=O)C(C)(C)C)[nH]c2=O)cc(OC)c1OC	rRNA inh HTS -18 (no result: FN deposit inh, PglD inh, PGC1a acetyl inh)
C[C@H](CO)N1C[C@H](C)[C@@H](CN(C)C(=O)NC2CCCCC2)OCCCC[C@H](C)Oc2ccc(NC(=O)Nc3ccc(F)cc3)cc2C1=O	none
OCCCc1cn(CC2CCCCC2)nn1	DENV2 CPE 48
Cn1nc(C(F)(F)F)c(-c2ccc(Br)cc2)c1NC(=O)c1cccnc1	rRNA inh HTS -44
CCOP(=O)(c1ccccc1)C(O)c1ccc(F)cc1 (stereo not drawn)	none (no result: rRNA inh HTS, DENV2 CPE, PglD inh, PGC1a acetyl inh)
C[C@H](CO)N1C[C@H](C)[C@H](CN(C)Cc2ccccc2)OCCCC[C@H](C)Oc2ccc(NC(=O)c3ccncc3)cc2C1=O	none
O=C(O)CC1S/C(=N/N=C/c2ccc(Br)cc2)N(c2ccccc2)C1=O (stereo not drawn)	PGC1a acetyl inh 75
CN1CCN(C(=O)C[C@@H]2CC[C@H](NC(=O)Cc3ccccn3)[C@H](CO)O2)CC1	DENV2 CPE inconclusive
O=C(OCCOc1cccc(Cl)c1)c1cc(S(=O)(=O)N2CCCCC2)ccc1N1CCOCC1	Env fusion inh 75.3 (no result: PGC1a acetyl inh)
C[C@@H]1CCCCO[C@@H](CN(C)Cc2ccc(C(=O)O)cc2)[C@H](C)CN([C@@H](C)CO)C(=O)c2cc(NC(=O)c3ccccc3)ccc2O1	none
O=C(C[C@@H]1C[C@@H]2c3cc(NC(=O)c4ccc5c(c4)OCO5)ccc3O[C@@H]2[C@@H](CO)O1)NCc1cc(F)ccc1F	none (no result: FN deposit inh)
C/C=C/c1ccc([C@H]2[C@@H](CO)N(CCC)[C@@H]2CNC(=O)NC2CCCC2)cc1	none (no result: Env fusion inh, PglD inh, PGC1a acetyl inh)
CC[C@@]12C(=O)N(c3ccc(OC)cc3)C(=O)N1[C@H](c1ccc(Cl)cc1)[C@@H]1C(=O)N(C3CCCCC3)C(=O)[C@@H]12	Env fusion inh 87.4
Cc1onc(-c2ccccc2)c1C(=O)NC(=S)Nc1sc2c(c1C#N)CCCC2	none (no result: PglD inh, PGC1a acetyl inh)
NC(=O)N/N=C1\c2ccccc2-c2c(C(N)=O)cccc21	none (no result: PGC1a acetyl inh)
CCN1C[C@@H]2[C@@H]3C(=O)N(Cc4ccccc4)C(=O)[C@@H]3[C@](Cc3ccccc3)(C1=O)N2C(=O)c1ccc(Br)cc1	DENV2 CPE 68
CCN(CC)C(=O)C1CCN(Cc2ccc(OCc3ccccc3)cc2)CC1	DENV2 CPE 28
Cc1cccc(CNc2ncnc3ccc(-c4ccoc4)cc23)c1	none
C[C@H]1CCCCO[C@@H](CN(C)S(=O)(=O)c2cccs2)[C@@H](C)CN([C@@H](C)CO)C(=O)c2cc(NS(=O)(=O)c3ccccc3)ccc2O1	Env fusion inh 62.5[16.7 µM]
NC(=O)CC(NC(=O)c1cccc(Br)c1)c1ccc(NCC2CC2)c([N+](=O)[O-])c1 (stereo not drawn)	none (no result: PGC1a acetyl inh)
Cc1cc(C(=O)Nc2cccc3c2O[C@@H](CN(C)Cc2ccc(Cl)c(Cl)c2)[C@H](C)CN([C@H](C)CO)C3=O)n(C)n1	none
C[C@@H]1CCCCO[C@H](CN(C)Cc2ccccc2)[C@H](C)CN([C@H](C)CO)C(=O)c2cc(NC(=O)CCC(F)(F)F)ccc2O1	DENV2 CPE 37
C[C@@H]1CN([C@H](C)CO)C(=O)c2cc(NC(=O)Nc3cccc4ccccc34)ccc2O[C@@H](C)CCCCO[C@@H]1CN(C)CC1CCCCC1	DENV2 CPE 45.2 (no result: FN deposit inh)
COc1ccc(/C=N/S(=O)(=O)c2ccc(C)cc2)cc1	none
COc1ccc(CN(C)C[C@H]2OCCCC[C@H](C)Oc3ccc(NC(=O)CCC(F)(F)F)cc3C(=O)N([C@@H](C)CO)C[C@@H]2C)cc1	DENV2 CPE 44!
CCc1nc2c(OCc3ccc(C(F)(F)F)cc3)cccn2c1N(C)C(=O)c1ccc(C)cc1	Env fusion inh 57
CCOC(=O)C1=C(c2ccccc2)NC(=O)NC1c1ccc(O)c(Cl)c1 (stereo not drawn)	FN deposit inh 48.2
Cc1ccc(OCCn2cnc3c(N)ncnc32)cc1	none (no result: FN deposit inh, rRNA inh HTS, DENV2 CPE)
COc1ccc(CCC(C)NCc2cc(OC)cc(OC)c2)cc1 (stereo not drawn)	Env fusion inh 71

Bioassay records deposited in PubChem by Broad Institute.
